Results from ChEMBL document CHEMBL1629493, “Synthesis and cytostatic activity of purine nucleosides derivatives of allofuranose” (Eur J Med Chem, 2010).

What was measured:
Assay type in all cases: functional, cell-based
MCF7 = experiment: Cytostatic activity against human MCF7 cells after 96 hrs by colorimetric microculture assay; conditions: MCF7, 96 h
Summary of the method: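 MCF-7 cells at 10⁴ per well, preincubated 24 h, then treated at 37 °C for 96 h with varying doses dissolved in DMSO alongside DMSO controls. Read-out: MTT colorimetry at 595 nm, viability as a fraction of control absorbance. IC50 fitted from concentration-effect curves; three experiments, mean with standard deviation.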

HeLa = experiment: Cytostatic activity against human HeLa 229 cells after 48 hrs by colorimetric microculture assay
Summary of the method: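 HeLa-229 cells plated at 4 × 10³ per well and cultured 24 h before treatment at 37 °C for 48 h with varying doses in DMSO, DMSO controls included. MTT colour measured at 595 nm. Percent viability relative to control; IC50 from concentration-effect curves. Mean of three experiments, SD given.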

HL-60 = experiment: Cytostatic activity against human HL60 cells after 24 hrs by colorimetric microculture assay; conditions: HL-60, 24 h
Summary of the method: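 MTT assay: HL-60 cells seeded at 10⁴ per well, grown 24 h in culture medium, then exposed at 37 °C for 24 h to varying doses of compounds dissolved in DMSO, with DMSO controls. Absorbance read at 595 nm. Viability taken as treated over control absorbance. IC50 derived from concentration-effect curves; means of three experiments with standard deviation.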

SMILES: OC[C@@H](O)[C@H]1O[C@@H](n2cnc3c(Cl)ncnc32)[C@H](O)[C@@H]1O
- IC50 (MCF7): > 100 µM
- IC50 (HeLa): > 100 µM
- IC50 (HL-60): > 100 µM

SMILES: OC[C@@H](O)[C@H]1O[C@@H](n2cnc3c(Cl)nc(Cl)nc32)[C@H](O)[C@@H]1O
- IC50 (MCF7): 54.2 µM
- IC50 (HeLa): 47.1 µM
- IC50 (HL-60): > 100 µM

SMILES: Nc1ncnc2c1ncn2[C@@H]1O[C@H]([C@H](O)CO)[C@@H](O)[C@H]1O
- IC50 (MCF7): > 100 µM
- IC50 (HeLa): > 100 µM
- IC50 (HL-60): > 100 µM

SMILES: Nc1nc(Cl)nc2c1ncn2[C@@H]1O[C@H]([C@H](O)CO)[C@@H](O)[C@H]1O
- IC50 (MCF7): > 100 µM
- IC50 (HeLa): > 100 µM
- IC50 (HL-60): > 100 µM

SMILES: CNc1ncnc2c1ncn2[C@@H]1O[C@H]([C@H](O)CO)[C@@H](O)[C@H]1O
- IC50 (MCF7): > 100 µM
- IC50 (HeLa): > 100 µM
- IC50 (HL-60): > 100 µM

SMILES: CNc1nc(Cl)nc2c1ncn2[C@@H]1O[C@H]([C@H](O)CO)[C@@H](O)[C@H]1O
- IC50 (MCF7): > 100 µM
- IC50 (HeLa): > 100 µM
- IC50 (HL-60): > 100 µM

SMILES: OC[C@@H](O)[C@H]1O[C@@H](n2cnc3c(-c4ccccc4)ncnc32)[C@H](O)[C@@H]1O
- IC50 (MCF7): > 100 µM
- IC50 (HeLa): > 100 µM
- IC50 (HL-60): > 100 µM

SMILES: CCOc1nc(Cl)nc2c1ncn2[C@@H]1O[C@H]([C@H](O)CO)[C@@H](O)[C@H]1O
- IC50 (MCF7): > 100 µM
- IC50 (HeLa): > 100 µM
- IC50 (HL-60): > 100 µM

SMILES: CC(=O)OC[C@@H](OC(C)=O)[C@H]1O[C@@H](n2cnc3c(Cl)ncnc32)[C@H](OC(C)=O)[C@@H]1OC(C)=O
- IC50 (MCF7): > 100 µM
- IC50 (HeLa): > 100 µM
- IC50 (HL-60): 79.3 µM

SMILES: CC(=O)OC[C@@H](OC(C)=O)[C@H]1O[C@@H](n2cnc3c(-c4ccccc4)ncnc32)[C@H](OC(C)=O)[C@@H]1OC(C)=O
- IC50 (MCF7): > 100 µM
- IC50 (HeLa): > 100 µM
- IC50 (HL-60): > 100 µM

SMILES: CC(=O)OC[C@@H](OC(C)=O)[C@H]1O[C@@H](n2cnc3c(Cl)nc(Cl)nc32)[C@H](OC(C)=O)[C@@H]1OC(C)=O
- IC50 (MCF7): 22.4 µM
- IC50 (HeLa): 24.2 µM
- IC50 (HL-60): 16.1 µM

SMILES: CC(=O)O[C@H]1[C@@H](OC(C)=O)[C@H](n2cnc3c(Cl)nc(Cl)nc32)O[C@@H]1[C@H](O)CO
- IC50 (MCF7): 36.3 µM
- IC50 (HeLa): 36.3 µM
- IC50 (HL-60): 45 µM

SMILES: CC(=O)OC[C@@H](OC(C)=O)[C@H]1O[C@@H](n2cnc3c(N)nc(Cl)nc32)[C@H](OC(C)=O)[C@@H]1OC(C)=O
- IC50 (MCF7): > 100 µM
- IC50 (HeLa): > 100 µM
- IC50 (HL-60): > 100 µM
